The array DNA melting data of Ke et al. (doi:10.1101/2024.01.08.574731)

Assays:
[1] = melting temperature; fluorescence melt of hairpins on a sequencing array, two-state fit, raised by 9.35 °C to match UV melts; conditions: sodium 0.088 M
Outline: (§1)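 On a sequenced MiSeq flow cell, library hairpins with annealed Cy3 and quencher oligos were imaged for Cy3 fluorescence in 2.5 °C steps up to 60 °C, in 50 mM Na-HEPES pH 8.0, 25 mM NaCl. Normalisation used pre-quench Cy3 and control constructs. Bootstrapped two-state fits gave melting temperature and folding enthalpy, combined by inverse variance across four replicates and with fitted temperatures raised by 9.35 °C to match UV melts.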

[2] = folding enthalpy; higher = less favourable; fluorescence melt of hairpins on a sequencing array, two-state fit; conditions: sodium 0.088 M
Outline: as §1

GAATGCGGAAACACATTC (((((.(....).)))))
Tm [1]: 39.8 °C | folding enthalpy [2]: -32.6 kcal/mol

GAATGCGGAAACGTATTC ((((.((....)).))))
Tm [1]: 47.6 °C | folding enthalpy [2]: -35.2 kcal/mol

GAATGGCGAAAGCCTTC (((.(((....))))))
Tm [1]: 41.1 °C | folding enthalpy [2]: -11.9 kcal/mol

GAATGGGGAAACCCATCC (.(((((....))))).)
Tm [1]: 36.5 °C | folding enthalpy [2]: -12.7 kcal/mol

GAATGTGGAAACACACTC ((.((((....)))).))
Tm [1]: 29.8 °C | folding enthalpy [2]: -11.6 kcal/mol

GAATGTGGAAACACATTC (((((((....)))))))
Tm [1]: 59.4 °C | folding enthalpy [2]: -38.6 kcal/mol

GAATTAGGAAACCAATTC (((((.(....).)))))
Tm [1]: 27.7 °C | folding enthalpy [2]: -10.8 kcal/mol

GAATTAGGAAACTGATTC ((((.((....)).))))
Tm [1]: 33.7 °C | folding enthalpy [2]: -19.8 kcal/mol

GAATTTGGAAACAGATTC ((((.((....)).))))
Tm [1]: 33.3 °C | folding enthalpy [2]: -25.2 kcal/mol

GACAAACGAAAGTTGGTC (((.(((....))).)))
Tm [1]: 49.6 °C | folding enthalpy [2]: -29.9 kcal/mol

GACAAAGGAAACCTTGTC (((((.(....).)))))
Tm [1]: 36.4 °C | folding enthalpy [2]: -29.5 kcal/mol

GACAACCGAAAGGTAGTC (((.(((....))).)))
Tm [1]: 51.3 °C | folding enthalpy [2]: -33 kcal/mol

GACAACGAAAGTTGCGTC ((((((....)))..)))
Tm [1]: 40.6 °C | folding enthalpy [2]: -12.1 kcal/mol

GACAACGCGAAAGCGGTC (((..(((....))))))
Tm [1]: 44.9 °C | folding enthalpy [2]: -13.7 kcal/mol

GACAACGGAAACATTGTC (((((.(....).)))))
Tm [1]: 34.6 °C | folding enthalpy [2]: -26.3 kcal/mol

GACAAGCGAAAGCTGGTC (((.(((....))).)))
Tm [1]: 56.4 °C | folding enthalpy [2]: -32.4 kcal/mol

GACAAGCGAAAGCTGTC (((.(((....))))))
Tm [1]: 56 °C | folding enthalpy [2]: -23.1 kcal/mol

GACAAGGGAAACCTTGTC (((((((....)))))))
Tm [1]: 59.4 °C | folding enthalpy [2]: -40.4 kcal/mol

GACACAGAAATGTGTC ((((((....))))))
Tm [1]: 56.5 °C | folding enthalpy [2]: -28.5 kcal/mol

GACACAGGAAACCGTGTC (((((.(....).)))))
Tm [1]: 48.4 °C | folding enthalpy [2]: -41.1 kcal/mol

GACACCACGAAAGTGGTC (((..(((....))))))
Tm [1]: 39 °C | folding enthalpy [2]: -6.51 kcal/mol

GACACCCGAAAGGGCGTC (((.(((....))).)))
Tm [1]: 58.9 °C | folding enthalpy [2]: -36.7 kcal/mol

GACACCGAAAGGTACGTC ((((((....)))..)))
Tm [1]: 35.8 °C | folding enthalpy [2]: -14.1 kcal/mol
